Laboratory results: ChEMBL document CHEMBL2163250, “Carbonylhydrazide-based molecular tongs inhibit wild-type and mutated HIV-1 protease dimerization” (J Med Chem, 2012)
≈ marks a conversion by molar mass, not a printed value. Calls of active or inactive are those of the source. No cut-off for these calls is given here.

Columns and labels:
[1] = target: Protease (Human immunodeficiency virus 1) (UniProt Q9YQ12); test: Inhibition of HIV1 protease dimerization expressed in Escherichia coli Rosetta(DE3) using DABCYL-gamma-abu-Ser-Gln-Asn-Tyr-Pro-Ile-Val-Gln-EDANS as substrate at 28 uM by fluorimetric assay
Chain of Protease (Human immunodeficiency virus 1) (Q9YQ12 as listed by the source): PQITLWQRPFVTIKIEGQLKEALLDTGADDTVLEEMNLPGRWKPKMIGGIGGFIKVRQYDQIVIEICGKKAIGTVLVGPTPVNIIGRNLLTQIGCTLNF

Sus scrofa = organism: Sus scrofa; test: Inhibition of […] using Abz-Thr-Ile-Nle-(p-NO2-Phe)-Gln-Arg-NH2 as substrate at 10 uM by fluorimetric analysis
Summary of the method: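 Pepsin from porcine gastric mucosa assayed fluorometrically in 10 mM NaHCOO, pH 3.5, with 20 μM Abz-Thr-Ile-Nle-(p-NO₂-Phe)-Gln-Arg-NH₂ substrate (Km 13.3 μM). Excitation 337 nm, emission 410 nm. Compounds were tested at 10 μM.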

Renin (Homo sapiens) = target: T1, Renin (Homo sapiens) (UniProt P00797); test: Inhibition of recombinant renin using Arg-Glu(EDANS)-Ile-His-Pro-Phe-His-Leu-Val-Ile-His-Thr-Lys-(DABCYL)-Arg as substrate at 10 uM by fluorimetric analysis
T1 sequence (whole entry): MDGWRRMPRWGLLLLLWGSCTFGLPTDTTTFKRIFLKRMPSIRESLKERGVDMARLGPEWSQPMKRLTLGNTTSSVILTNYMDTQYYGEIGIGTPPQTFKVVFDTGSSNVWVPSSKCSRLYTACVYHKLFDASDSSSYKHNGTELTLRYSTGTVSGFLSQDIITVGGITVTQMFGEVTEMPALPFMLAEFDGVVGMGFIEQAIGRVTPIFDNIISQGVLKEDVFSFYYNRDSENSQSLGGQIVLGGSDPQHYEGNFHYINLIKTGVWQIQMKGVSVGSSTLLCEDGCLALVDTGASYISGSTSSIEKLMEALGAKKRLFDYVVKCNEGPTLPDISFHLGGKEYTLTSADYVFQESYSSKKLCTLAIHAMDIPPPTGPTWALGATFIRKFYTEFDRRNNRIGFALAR
Summary of the method: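 Renin activity read fluorometrically with the EDANS/DABCYL substrate (Km 3.3 μM) at 5 μM in 50 mM Tris–HCl, 100 mM NaCl, 1 mM EDTA, pH 8.0. Excitation 340 nm, emission 500 nm. Compounds were tested at 10 μM.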

[2] = Chemical stability in RPMI medium up to 48 hrs in presence of 20% fetal calf serum; type: physicochemical; settings: cattle
Summary of the method: (§1)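 Inhibitor incubated at 37 °C in RPMI culture medium with 20% fetal calf serum for up to 2 days. Incubations stopped with ethanol, cooled to 4 °C and centrifuged, and the supernatant analysed by HPLC. Half-life came from least-squares linear regression of a semilog plot of remaining inhibitor versus incubation time.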

[3] = Solubility of the compound; type: physicochemical
[4] = Inhibition of HIV1 protease ANAM-11 mutant dimerization expressed in Escherichia coli Rosetta(DE3) using DABCYL-gamma-abu-Ser-Gln-Asn-Tyr-Pro-Ile-Val-Gln-EDANS as substrate by Zhang-Poorman kinetic analysis; parameters: species or system Human immunodeficiency virus 1
Summary of the method: (§2)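 Recombinant protease produced in E. coli Rosetta (DE3)pLysS from a pET-9 vector. Fluorimetric assay (ex 340, em 490 nm) run in 100 mM sodium acetate, 1 mM EDTA, 1 M NaCl, pH 4.7, at 30 °C with 3% (v/v) final DMSO. Substrate held at 5.2 μM, at least six enzyme concentrations (5.33−18.6 nM), inhibitor 0.5−28 μM. Kid derived from Zhang−Poorman analysis. At least triplicate.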

[5] = Inhibition of HIV1 protease MDR-HM mutant dimerization expressed in Escherichia coli Rosetta(DE3) using DABCYL-gamma-abu-Ser-Gln-Asn-Tyr-Pro-Ile-Val-Gln-EDANS as substrate by Zhang-Poorman kinetic analysis; parameters: species or system Human immunodeficiency virus 1; summary of the method: as §2
Protease = Protease (Human immunodeficiency virus 1, UniProt Q9YQ12); test: Inhibition of HIV1 protease dimerization expressed in Escherichia coli Rosetta(DE3) using DABCYL-gamma-abu-Ser-Gln-Asn-Tyr-Pro-Ile-Val-Gln-EDANS as substrate by Zhang-Poorman kinetic analysis
Chain of Protease (Q9YQ12 whole entry): as the sequence (Q9YQ12 as listed by the source) above
Summary of the method: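 Recombinant PR expressed in E. coli Rosetta (DE3)pLysS from a pET-9 vector. Fluorogenic substrate at 5.2 μM (ex 340, em 490 nm) in 100 mM sodium acetate, 1 mM EDTA, 1 M NaCl, pH 4.7, 30 °C, final DMSO 3% (v/v). At least six enzyme concentrations (5.33–18.6 nM) and inhibitor 0.5–28 μM. Kid from Zhang–Poorman analysis, at least triplicate.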

[6] = target: Protease (Human immunodeficiency virus 1) (UniProt Q9YQ12); test: Inhibition of HIV1 protease dimerization expressed in Escherichia coli Rosetta(DE3) at 5 uM by 1-Anilino-8-naphthalene sulfonate-based fluorescent probe binding assay
Summary of the method: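 Recombinant PR (350 nM) in 100 mM sodium acetate, 1 M NaCl, 1 mM EDTA, pH 4.7, incubated at 25 °C with or without 5 μM inhibitor. ANS was then added at final 10–60 μM, with final DMSO 0.2% (v/v). Excitation 370 nm, emission 470 nm. Fluorescence was corrected for ANS plus inhibitor without enzyme, and each measurement was averaged over five reads.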

[7] = Half life of the compound in RPMI medium in presence of 20% fetal calf serum; type: physicochemical; settings: cattle, RPMI medium with 20% fetal calf serum; summary of the method: as §1

CC(=O)NNC(=O)NNC(=O)CCNC(=O)CCCOc1ccc2ccc(OCCCC(=O)NCCC(=O)NNC(=O)NNC(C)=O)cc2c1
inhibition [1]: 0%

CC(C)[C@H](NC(=O)NNC(=O)NNC(=O)CCCOc1ccc2ccc(OCCCC(=O)NNC(=O)NNC(=O)N[C@H](C(N)=O)C(C)C)cc2c1)C(N)=O
inhibition (Sus scrofa): inactive
inhibition (Renin (Homo sapiens)): inactive
Stability [2]: Stable
solubility [3]: 300 µg/mL (≈ 394 µM)
Ki [4]: 800 nM
Ki [5]: 1600 nM
Ki (Protease): 700 nM

CC(=O)NNC(=O)NNC(=O)[C@H](CCCCNC(=O)CCCOc1ccc2ccc(OCCCC(=O)NCCCC[C@H](NC(=O)OC(C)(C)C)C(=O)NNC(=O)NNC(C)=O)cc2c1)NC(=O)OC(C)(C)C
inhibition [1]: 0%

CC(=O)NNC(=O)NNC(=O)[C@@H](NC(=O)CCCOc1ccc2ccc(OCCCC(=O)N[C@H](C(=O)NNC(=O)NNC(C)=O)C(C)C)cc2c1)C(C)C
inhibition [1]: 21%

CC(=O)N[C@H](C(=O)N[C@H](C(=O)N[C@@H](CC(C)C)[C@@H](O)CC(=O)N[C@@H](C)C(=O)N[C@@H](CC(C)C)[C@@H](O)CC(=O)O)C(C)C)C(C)C
inhibition [6]: inactive

COC(=O)[C@@H](NC(=O)[C@H](CC(C)C)NC(=O)[C@@H](NC(=O)CCCOc1ccc2ccc(OCCCC(=O)NNC(=O)NNC(=O)N[C@H](C(N)=O)C(C)C)cc2c1)C(C)C)C(C)C
inhibition (Sus scrofa): inactive
inhibition (Renin (Homo sapiens)): inactive
half-life [7]: 24 h
inhibition [6]: Active
Ki [4]: 170 nM
Ki [5]: 270 nM
Ki (Protease): 150 nM

COC(=O)[C@@H](NC(=O)[C@H](CC(C)C)NC(=O)[C@@H](NC(=O)CCCOc1ccc2ccc(OCCCC(=O)N[C@H](C(=O)N[C@@H](CC(C)C)C(=O)N[C@H](C(=O)OC)C(C)C)C(C)C)cc2c1)C(C)C)C(C)C
inhibition [6]: Active
Ki (Protease): 560 nM

CC(C)CN(C[C@@H](O)[C@H](Cc1ccccc1)NC(=O)O[C@H]1CCOC1)S(=O)(=O)c1ccc(N)cc1
inhibition [6]: inactive

CC(C)(C)NC(=O)[C@@H]1C[C@@H]2CCCC[C@@H]2CN1C[C@@H](O)[C@H](Cc1ccccc1)NC(=O)[C@H](CC(N)=O)NC(=O)c1ccc2ccccc2n1
inhibition [6]: inactive

CC(C)[C@H](NC(=O)CCCOc1ccc2ccc(OCCCC(=O)N[C@H](C(=O)NNC(=O)[C@@H](NC(=O)OC(C)(C)C)C(C)C)C(C)C)cc2c1)C(=O)NNC(=O)[C@@H](NC(=O)OC(C)(C)C)C(C)C
inhibition (Sus scrofa): inactive
inhibition (Renin (Homo sapiens)): inactive
Stability [2]: Stable
inhibition [6]: Active
Ki [4]: 80 nM
Ki [5]: 160 nM
Ki (Protease): 50 nM

CC(C)[C@H](NC(=O)CCCOc1ccc2ccc(OCCCC(=O)O)cc2c1)C(=O)NNC(=O)[C@@H](NC(=O)OC(C)(C)C)C(C)C
inhibition [1]: 0%

COC(=O)CCNC(=O)NNC(=O)NNC(=O)CCCOc1ccc2ccc(OCCCC(=O)NNC(=O)NNC(=O)NCCC(=O)OC)cc2c1
inhibition [1]: 0%

CNC(=O)NNC(=O)NNC(=O)CCCOc1ccc2ccc(OCCCC(=O)NNC(=O)NNC(=O)NC)cc2c1
inhibition [1]: 13%

COC(=O)[C@@H](NC(=O)[C@H](CC(C)C)NC(=O)[C@@H](NC(=O)CCCOc1ccc2ccc(OCCCC(=O)N[C@H](C(=O)NNC(=O)[C@@H](NC(=O)OC(C)(C)C)C(C)C)C(C)C)cc2c1)C(C)C)C(C)C
inhibition (Sus scrofa): inactive
inhibition (Renin (Homo sapiens)): inactive
half-life [7]: 24 h
inhibition [6]: Active
Ki [4]: 100 nM
Ki [5]: 160 nM
Ki (Protease): 90 nM
